Measurements from ChEMBL document CHEMBL4270487, “The Berkeleylactones, Antibiotic Macrolides from Fungal Coculture” (J Nat Prod, 2017).
≈ marks a conversion by molar mass, not a printed value. Calls of active or inactive are those of the source. The rule behind the calls is not given here.

What was measured:
Nakaseomyces glabratus = experiment: Antibiotic activity against Candida glabrata by broth microdilution assay or Alamar blue dye based colorimetric assay; type: functional
Bacillus subtilis = experiment: Antibiotic activity against Bacillus subtilis by broth microdilution assay or Alamar blue dye based colorimetric assay; type: functional
Procedure, shortened: (§1)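 Broth microdilution following CLSI standards, read colorimetrically with Alamar Blue. Test compounds were made as 50 mM stocks in DMSO, then serially diluted 2-fold in the test wells from a top final concentration of 500 μM (500, 250, 125, 64, 32 μM and lower). The MIC was taken from this dilution series.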

Streptococcus pyogenes = experiment: Antibiotic activity against Streptococcus pyogenes by broth microdilution assay or Alamar blue dye based colorimetric assay; type: functional; procedure, shortened: as §1
Candida albicans = experiment: Antibiotic activity against Candida albicans by broth microdilution assay or Alamar blue dye based colorimetric assay; type: functional
Bacillus anthracis = experiment: Antibiotic activity against Bacillus anthracis by broth microdilution assay or Alamar blue dye based colorimetric assay; type: functional
Procedure, shortened: (§2)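 Minimum inhibitory concentration (MIC) by broth microdilution following CLSI standards, with Alamar Blue as the colorimetric reporter. Test compounds were made up as 50 mM stocks in DMSO and serially diluted 2-fold in the test wells. The top final well concentration was 500 μM (500, 250, 125, 64, 32, 16, 8, 4, 2, 1 μM, etc.).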

Staphylococcus aureus [1] = experiment: Antibiotic activity against Staphylococcus aureus 13709 by broth microdilution assay or Alamar blue dye based colorimetric assay; type: functional; procedure, shortened: as §1
CCRF-CEM = experiment: Growth inhibition of human CCRF-CEM cells at 10 uM incubated for 48 hrs by SRB assay; type: functional; conditions: read-out: GI
Stromelysin-1 = Stromelysin-1 (Homo sapiens, UniProt P08254); experiment: Inhibition of MMP3 (unknown origin)
Stromelysin-1, sequence (P08254 whole entry): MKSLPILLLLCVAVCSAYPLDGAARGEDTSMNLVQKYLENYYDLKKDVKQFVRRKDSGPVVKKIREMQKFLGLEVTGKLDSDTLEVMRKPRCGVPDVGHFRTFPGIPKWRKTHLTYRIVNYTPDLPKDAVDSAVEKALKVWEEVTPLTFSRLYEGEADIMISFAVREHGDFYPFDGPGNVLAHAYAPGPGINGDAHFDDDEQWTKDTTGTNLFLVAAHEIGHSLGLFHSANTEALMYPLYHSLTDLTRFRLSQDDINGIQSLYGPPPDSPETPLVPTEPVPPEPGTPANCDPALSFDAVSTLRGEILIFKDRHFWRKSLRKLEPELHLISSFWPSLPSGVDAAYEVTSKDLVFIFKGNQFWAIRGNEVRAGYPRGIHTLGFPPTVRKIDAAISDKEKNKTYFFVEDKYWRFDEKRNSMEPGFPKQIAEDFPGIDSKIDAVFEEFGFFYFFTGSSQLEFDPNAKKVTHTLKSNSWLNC

Staphylococcus aureus [2] = experiment: Antibiotic activity against methicillin-resistant Staphylococcus aureus isolate CAIRD116 by broth microdilution assay or Alamar blue dye based colorimetric assay; type: functional; procedure, shortened: as §2
Staphylococcus aureus [3] = experiment: Antibiotic activity against methicillin-resistant Staphylococcus aureus isolate CAIRD142 by broth microdilution assay or Alamar blue dye based colorimetric assay; type: functional; procedure, shortened: as §2
Staphylococcus aureus [4] = experiment: Antibiotic activity against methicillin-resistant Staphylococcus aureus isolate CAIRD148 by broth microdilution assay or Alamar blue dye based colorimetric assay; type: functional; procedure, shortened: as §2
[5] = In-vitro inhibition of protein translation using pY71-sfGFP in PUREexpress in vitro protein synthesis system assessed as reduction in cell-free GFP protein translation at 250 uM measured every 20 mins for 2 hrs; type: functional
Procedure, shortened: (§3)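 Cell-free transcription-translation reactions were programmed with the pY71-sfGFP plasmid. The antibiotic solution was dried at the bottom of the tube before the reaction components were added. Erythromycin, josamycin and tylosin served as references at a final 50 μM. Reactions were incubated at 37 °C, with GFP fluorescence (excitation 488 nm, emission 520 nm) read every 20 min for 2 h.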

Ribosome [6] = experiment: Induction of ribosome stalling assessed as induction of stalling of ribosome at ermBL ORF at 50 uM by extension inhibition assay
Procedure, shortened: (§4)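 Primer extension inhibition was run on an ermBL gene template following the published procedure. Erythromycin, josamycin and tylosin were included in the reaction as references at 50 μM. The test agent was present at 50 or 250 μM.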

K562 = experiment: Growth inhibition of human K562 cells at 10 uM incubated for 48 hrs by SRB assay; type: functional; conditions: K562, 48 h, read-out: GI
Staphylococcus aureus [7] = experiment: Antibiotic activity against methicillin-resistant Staphylococcus aureus isolate NE277 by broth microdilution assay or Alamar blue dye based colorimetric assay; type: functional; procedure, shortened: as §2
[8] = In-vitro inhibition of protein translation using pY71-sfGFP in PUREexpress in vitro protein synthesis system assessed as reduction in cell-free GFP protein translation at 50 uM measured every 20 mins for 2 hrs; type: functional; procedure, shortened: as §3
Ribosome [9] = experiment: Induction of ribosome stalling (unknown origin) assessed as induction of stalling of ribosome at ermBL ORF at 250 uM by extension inhibition assay; procedure, shortened: as §4
RPMI-8226 [10] = experiment: Cytotoxicity human RPMI8226 cells assessed as cell lethality at 10 uM incubated for 48 hrs by SRB assay; type: functional
Procedure, shortened: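 Single-dose (10 μM) screen run by the NCI Developmental Therapeutics Program across its 60 cell-line panel. Read as percent growth inhibition.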

RPMI-8226 [11] = experiment: Growth inhibition of human RPMI8226 cells at 10 uM incubated for 48 hrs by SRB assay; type: functional; conditions: RPMI-8226, 48 h, read-out: GI

Compound | MIC (Nakaseomyces glabratus) [µM] | MIC (Bacillus subtilis) [µM] | MIC (Streptococcus pyogenes) [µM] | MIC (Candida albicans) [µM] | MIC (Bacillus anthracis) [µM] | MIC (Staphylococcus aureus [1]) [µM] | MIC (Staphylococcus aureus [2]) | MIC (Staphylococcus aureus [3]) | MIC (Staphylococcus aureus [4]) | Activity (Ribosome [6]) | translation inhibition (active/not active) [8] | also measured
C[C@H]1OC(=O)/C=C/[C@@H](O)[C@@H](O)CCCCCCCC[C@@H]1O | > 1000 | > 1000 | 500 (≈ 150 µg/mL) | > 1000 | 250 (≈ 75.1 µg/mL) | 64 (≈ 19.2 µg/mL) |  |  |  |  |  | inhibition of growth at 10 µM (CCRF-CEM): 38%; IC50 (Stromelysin-1): 150 µM
CCC[C@@H]1C[C@@H](C(=O)N[C@@H]([C@H]2O[C@H](SC)[C@H](O)[C@@H](O)[C@H]2O)[C@H](C)Cl)N(C)C1 [CLINDAMYCIN] |  |  |  |  |  |  | > 16 mg/L | > 16 mg/L | > 16 mg/L |  |  | 
C[C@@H]1CC(O)CCCCCCC[C@H](OC(=O)CCC(=O)O)C(=O)/C=C/C(=O)O1 (some centres not stated) | > 1000 | 250 (≈ 99.6 µg/mL) | 125 (≈ 49.8 µg/mL) | > 1000 | 64 (≈ 25.5 µg/mL) | 32 (≈ 12.8 µg/mL) |  |  |  |  |  | 
Cc1nnc(SCC2=C(C(=O)O)N3C(=O)[C@@H](NC(=O)Cn4cnnn4)[C@H]3SC2)s1 [CEFAZOLIN] |  |  |  |  |  |  | 256 mg/L | 256 mg/L | 256 mg/L |  |  | 
C[C@@H]1CCCCCCCCC[C@H](O)C(=O)C[C@@H](SC[C@@H](O)C(=O)O)C(=O)O1 | 16 (≈ 6.47 µg/mL) | 32 (≈ 12.9 µg/mL) | 8 (≈ 3.24 µg/mL) | 64 (≈ 25.9 µg/mL) | 8 (≈ 3.24 µg/mL) | 2 (≈ 0.809 µg/mL) | 2 µM | 4 µM | 2 µM | inactive | inactive | inhibition [5]: inactive; inhibition of growth at 10 µM (K562): 85%; MIC (Staphylococcus aureus [7]): 2 µM (≈ 0.809 µg/mL); Activity (Ribosome [9]): inactive; Activity (RPMI-8226 [10]): 2.4%; IC50 (Stromelysin-1): 100 µM
CC[C@H]1OC(=O)C[C@@H](O)[C@H](C)[C@@H](O[C@@H]2O[C@H](C)[C@@H](O[C@H]3C[C@@](C)(O)[C@@H](O)[C@H](C)O3)[C@H](N(C)C)[C@H]2O)[C@@H](CC=O)C[C@@H](C)C(=O)/C=C/C(C)=C/[C@@H]1CO[C@@H]1O[C@H](C)[C@@H](O)[C@@H](OC)[C@H]1OC |  |  |  |  |  |  |  |  |  | Active | Active | 
CC[C@H]1OC(=O)[C@H](C)[C@@H](O[C@H]2C[C@@](C)(OC)[C@@H](O)[C@H](C)O2)[C@H](C)[C@@H](O[C@@H]2O[C@H](C)C[C@H](N(C)C)[C@H]2O)[C@](C)(O)C[C@@H](C)C(=O)[C@H](C)[C@@H](O)[C@]1(C)O [ERYTHROMYCIN] |  |  |  |  |  |  | > 32 mg/L | > 32 mg/L | > 32 mg/L | Active | Active | 
C[C@H]1c2cccc(O)c2C(=O)C2=C(O)[C@]3(O)C(=O)C(C(N)=O)=C(O)[C@@H](N(C)C)[C@@H]3[C@@H](O)[C@@H]21.O [DOXYCYCLINE] |  |  |  |  |  |  | 8 mg/L | 16 mg/L | 0.25 mg/L |  |  | 
C[C@@H]1CCCCCCCCC[C@H](OC(=O)CCC(=O)O)C(=O)C[C@@H](SC[C@@H](O)C(=O)O)C(=O)O1 | 64 (≈ 32.3 µg/mL) | 64 (≈ 32.3 µg/mL) | 250 (≈ 126 µg/mL) | > 250 | 16 (≈ 8.07 µg/mL) | 8 (≈ 4.04 µg/mL) | 32 µM | 32 µM | 16 µM |  |  | MIC (Staphylococcus aureus [7]): 16 µM (≈ 8.07 µg/mL)
C[C@H]1OC(=O)/C=C/C(=O)[C@@H](OC(=O)CCC(=O)O)CCCCCCCC[C@@H]1O | 64 (≈ 25.5 µg/mL) | 64 (≈ 25.5 µg/mL) | 64 (≈ 25.5 µg/mL) | 125 (≈ 49.8 µg/mL) | 16 (≈ 6.38 µg/mL) | 16 (≈ 6.38 µg/mL) |  |  |  |  |  | inhibition of growth at 10 µM (K562): 46%; inhibition of growth at 10 µM (CCRF-CEM): 48%
C[C@@H]1CCCCCCCCC[C@H](OC(=O)CCC(=O)O)C(=O)/C=C/C(=O)O1 | 125 (≈ 47.8 µg/mL) | 32 (≈ 12.2 µg/mL) | 125 (≈ 47.8 µg/mL) | 250 (≈ 95.6 µg/mL) | 16 (≈ 6.12 µg/mL) | 8 (≈ 3.06 µg/mL) | 16 µM | 16 µM | 16 µM |  |  | MIC (Staphylococcus aureus [7]): 16 µM (≈ 6.12 µg/mL); inhibition of growth at 10 µM (RPMI-8226 [11]): 48%; IC50 (Stromelysin-1): 50 µM
C[C@H]1COc2c(N3CCN(C)CC3)c(F)cc3c(=O)c(C(=O)O)cn1c23.C[C@H]1COc2c(N3CCN(C)CC3)c(F)cc3c(=O)c(C(=O)O)cn1c23.O [LEVOFLOXACIN] |  |  |  |  |  |  | > 16 mg/L | 0.25 mg/L | > 16 mg/L |  |  | 
CO[C@@H]1[C@@H](O[C@@H]2O[C@H](C)[C@@H](O[C@H]3C[C@@](C)(O)[C@@H](OC(=O)CC(C)C)[C@H](C)O3)[C@H](N(C)C)[C@H]2O)[C@@H](CC=O)C[C@@H](C)[C@@H](O)/C=C/C=C/C[C@@H](C)OC(=O)C[C@H]1OC(C)=O |  |  |  |  |  |  |  |  |  | Active | Active | 
